This note sets out measurements from ChEMBL document CHEMBL4321862, “Application of Bivalent Bioisostere Concept on Design and Discovery of Potent Opioid Receptor Modulators” (J Med Chem, 2019).

By Ki is commonly meant the dissociation constant of the complex between target and ligand, obtained from inhibition or displacement. The term EC50 denotes the midpoint of the concentration-response curve. For orientation: Emax means the greatest response seen or fitted, relative to the assay's reference.

For experiment [1], the target named is T1, Mu-type opioid receptor (Mus musculus, UniProt P42866). The experiment in a line: Displacement of [3H]-Naloxone from mouse mu opioid receptor expressed in CHO cells incubated for […] by competitive radioligand binding assay. Type of experiment: cell-based. On the technique in general: In a radioligand displacement assay an active substance lowers the binding of a labelled ligand.

Experiment [2] can be described thus: Selectivity index, ratio of Ki for mouse kappa opioid receptor expressed in CHO cells to Ki for mouse mu opioid receptor expressed in CHO cells.
In experiment [3] the test system is Mus musculus. Nature of the experiment: Antinociceptive activity in Swiss Webster mouse assessed as increase in latency to tail withdrawal at 10 mg/kg, sc observed for 20 mins by warm water tail withdrawal assay. The class given is functional, organism-based. Summed up: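 Male Swiss Webster mice, 25–30 g, n = 5 per group, baseline tail latency 2–4 s accepted. Compound given s.c. in saline or water. Tail immersed in 56 ± 0.1 °C water 20 min post-dose, 10 s cutoff. %MPE = [(test − control)/(10 − control)] × 100. Saline and morphine as controls.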

For experiment [4], the target named is Delta-type opioid receptor (Homo sapiens, UniProt P41143). The experiment in a line: Displacement of [3H]-[…] from human delta opioid receptor expressed in CHO cells incubated for […] by competitive radioligand binding assay. Type of experiment: cell-based.
The target of experiment [5] is T1, Mu-type opioid receptor. Nature of the experiment: Agonist activity at recombinant mouse mu opioid receptor expressed in CHO cell membrane assessed as [35]-GTPgammaS binding incubated for […] by scintillation counting method. In general terms: Binding of GTPγS marks nucleotide exchange on a G protein.
The nature of experiment [6]: Selectivity index, ratio of Ki for human delta opioid receptor expressed in CHO cells to Ki for mouse mu opioid receptor expressed in CHO cells.
The target in experiment [7] is Kappa-type opioid receptor (Mus musculus, UniProt P33534). Nature of the experiment: Displacement of [3H]-[…] from mouse kappa opioid receptor expressed in CHO cells incubated for […] by competitive radioligand binding assay. The class given is cell-based.
Experiment [8] has as its target Mu-type opioid receptor (Mus musculus) (UniProt P42866). Nature of the experiment: Agonist activity at recombinant mouse mu opioid receptor expressed in CHO cell membrane assessed as [35]-GTPgammaS binding incubated for […] by scintillation counting method relative to DAMGO.
The test system of experiment [9] is Mus musculus. The experiment in a line: Inhibition of morphine-induced antinociceptive activity in subcutaneously dosed Swiss Webster mouse assessed as decrease in latency to tail withdrawal administered 5 mins before morphine stimulation observed for 20 mins by warm water tail withdrawal assay. The class given is functional. Summed up: (§1)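 Male Swiss Webster mice, n ≥ 5, baseline latency 2–4 s. Test compound given s.c. 5 min before morphine 10 mg/kg. Tail immersion at 56 ± 0.1 °C 20 min after morphine, 10 s cutoff, %MPE per mouse.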

Experiment [10] has as its system Mus musculus. The experiment in a line: Inhibition of morphine-induced antinociceptive activity in Swiss Webster mouse assessed as decrease in latency to tail withdrawal at 10 mg/kg, sc administered 5 mins before morphine stimulation observed for 20 mins by warm water tail withdrawal assay. The class given is functional, organism-based. Put shortly: as §1

Active and inactive are the calls of the source.

With `Cl.O=C(N[C@@H]1CC[C@@]2(O)[C@H]3Cc4ccc(O)c5c4[C@@]2(CCN3CC2CC2)[C@H]1O5)c1cc2ccccc2s1`, the inhibition constant (Ki) in experiment [1] was 0.14 nM; in experiment [4], 1.39 nM; in experiment [7] it was 0.2 nM. Further, the results for the “Ratio Ki” value in experiment [2] and in experiment [6] were 1.4 and 9.9, respectively. In addition, the outcome in [3] was Active. In addition, the EC50 in experiment [5] stood at 0.24 nM. Besides, the Emax in experiment [8] was 59%.

For `Cl.O=C(N[C@@H]1CC[C@@]2(O)[C@H]3Cc4ccc(O)c5c4[C@@]2(CCN3CC2CC2)[C@H]1O5)c1coc2ccccc12`, the Ki in experiment [1] came out at 0.13 nM; in [4] it was 10.3 nM; in experiment [7], 0.3 nM. The “Ratio Ki” value in experiment [2] is given as 2.3; in [6], 79.2. For the same compound, in experiment [5], the concentration giving a half-maximal response (EC50) stood at 0.47 nM. In addition, the Emax in [8] came to 43.2%.

With `Cl.O=C(N[C@@H]1CC[C@@]2(O)[C@H]3Cc4ccc(O)c5c4[C@@]2(CCN3CC2CC2)[C@H]1O5)c1csc2ccccc12`, the Ki worked out at 0.14 nM in [1], 18.6 nM in [4] and 0.48 nM in [7]. For the same compound, the “Ratio Ki” value in [2] amounted to 3.4; in experiment [6], 133.21. For the same compound, the EC50 in [5] stood at 0.37 nM. In experiment [8], the maximum response (Emax) amounted to 29.9%.

`O=C(N[C@H]1CC[C@@]2(O)[C@H]3Cc4ccc(O)c5c4[C@@]2(CCN3CC2CC2)[C@H]1O5)c1cccc2ccoc12`: the affinity in [7] corresponds to a Ki of 5.12 nM. Moreover, in experiment [8], the Emax was found to be 12.9%.

Regarding `Cl.O=C(N[C@@H]1CC[C@@]2(O)[C@H]3Cc4ccc(O)c5c4[C@@]2(CCN3CC2CC2)[C@H]1O5)c1cccc2sccc12`, the Ki in experiment [1] came to 0.16 nM; in [4], 24 nM; in experiment [7], 0.75 nM. Also, the “Ratio Ki” value is on record as 4.7 in experiment [2] and 150.3 in [6]. Further, in experiment [5], the EC50 was found to be 0.32 nM. The Emax in experiment [8] turned out to be 23.1%.

For the compound `Cl.O=C(N[C@H]1CC[C@@]2(O)[C@H]3Cc4ccc(O)c5c4[C@@]2(CCN3CC2CC2)[C@H]1O5)c1csc2ccccc12`, the values for the Ki in experiment [1], in [4] and in experiment [7] were 0.2 nM, 9.07 nM and 2.39 nM, respectively. Further, the results for the “Ratio Ki” value in experiment [2] and in [6] were 11.9 and 45.4, respectively. Further, in [5], the EC50 was 1.85 nM. For the same compound, the Emax in experiment [8] turned out to be 14.3%.

As for `Cl.O=C(N[C@H]1CC[C@@]2(O)[C@H]3Cc4ccc(O)c5c4[C@@]2(CCN3CC2CC2)[C@H]1O5)c1ccc2sccc2c1`, the Ki in [1] was 0.39 nM; in experiment [4], 11.9 nM; in [7], 2.19 nM. The “Ratio Ki” value is on record as 5.6 in experiment [2] and 30.4 in experiment [6]. The EC50 in [5] was determined as 2.47 nM. For the same compound, in [8], the Emax worked out at 18.9%.

For the compound `Cl.O=C(N[C@@H]1CC[C@@]2(O)[C@H]3Cc4ccc(O)c5c4[C@@]2(CCN3CC2CC2)[C@H]1O5)c1ccc2occc2c1`, the inhibition constant Ki in [1] is 0.15 nM; in experiment [4], 5.31 nM; in experiment [7], 0.21 nM. For the same compound, the “Ratio Ki” value was 1.4 in experiment [2] and 35.4 in [6]. Further, the result in experiment [3] was Active. In experiment [5], the concentration giving a half-maximal response (EC50) was 0.41 nM. Moreover, the Emax in [8] amounted to 52.2%.

For the compound `Cl.O=C(N[C@@H]1CC[C@@]2(O)[C@H]3Cc4ccc(O)c5c4[C@@]2(CCN3CC2CC2)[C@H]1O5)c1cccc2occc12`, the AD50 in experiment [9] was 2.79 mg/kg. Besides, the Ki in experiment [1] is 0.17 nM; in experiment [4], 70.5 nM; in [7], 0.8 nM. Moreover, the results for the “Ratio Ki” value in experiment [2] and in [6] were 4.7 and 415, respectively. In addition, in [5], the EC50 was determined as 0.59 nM. In addition, the Emax in [8] was determined as 23.6%. In [10], the inhibition result is “Active”.

Consider `Cl.O=C(N[C@H]1CC[C@@]2(O)[C@H]3Cc4ccc(O)c5c4[C@@]2(CCN3CC2CC2)[C@H]1O5)c1coc2ccccc12`, for which, in [9], the AD50 amounted to 2.51 mg/kg. Besides, the Ki in [1] is 0.27 nM; in experiment [4], 16.8 nM; in [7] it was 3.37 nM. The entries for the “Ratio Ki” value in [2] and in [6] were 12.5 and 62.3, respectively. In addition, the EC50 in [5] came to 1.57 nM. The Emax in experiment [8] is 18.7%. Moreover, the inhibition entry in experiment [10] was “Active”.

On to `Cl.O=C(N[C@@H]1CC[C@@]2(O)[C@H]3Cc4ccc(O)c5c4[C@@]2(CCN3CC2CC2)[C@H]1O5)c1cccc2ccsc12`, for which the Ki in experiment [1] was found to be 0.19 nM; in [4] it was 38.9 nM; in experiment [7], 1.62 nM. Moreover, the “Ratio Ki” value is 8.5 in [2] and 204.9 in experiment [6]. Moreover, the half-maximal effective concentration (EC50) in experiment [5] is 2.97 nM.

For `Cl.O=C(N[C@H]1CC[C@@]2(O)[C@H]3Cc4ccc(O)c5c4[C@@]2(CCN3CC2CC2)[C@H]1O5)c1cc2ccccc2s1`, the Ki was determined as 0.27 nM in experiment [1], 14.3 nM in experiment [4] and 1.21 nM in experiment [7]. Further, the “Ratio Ki” value in [2] was found to be 4.5; in experiment [6] it was 53. Moreover, the EC50 in experiment [5] amounted to 4.02 nM. For the same compound, the Emax in experiment [8] was determined as 22.9%.

In the case of `Cl.O=C(N[C@H]1CC[C@@]2(O)[C@H]3Cc4ccc(O)c5c4[C@@]2(CCN3CC2CC2)[C@H]1O5)c1cccc2sccc12`, the Ki in experiment [1] worked out at 0.26 nM; in experiment [4] it was 6.85 nM; in experiment [7], 2.35 nM. Besides, the “Ratio Ki” value was found to be 9 in experiment [2] and 26.3 in experiment [6]. Also, the EC50 in [5] was found to be 1.05 nM. Also, the maximal response (Emax) in [8] amounted to 16.1%.

In the case of `Cl.O=C(N[C@H]1CC[C@@]2(O)[C@H]3Cc4ccc(O)c5c4[C@@]2(CCN3CC2CC2)[C@H]1O5)c1ccc2occc2c1`, in experiment [9], the AD50 was determined as 2.03 mg/kg. Further, the results for the Ki in [1], in experiment [4] and in experiment [7] were 0.35 nM, 29 nM and 4.23 nM, respectively. For the same compound, the “Ratio Ki” value is listed as 12.1 in experiment [2] and 82.9 in [6]. In addition, the half-maximal effective concentration (EC50) in experiment [5] was 3.72 nM. Also, in [8], the Emax is 17.7%. Further, in [10], the inhibition entry was “Active”.

As for `Cl.O=C(N[C@H]1CC[C@@]2(O)[C@H]3Cc4ccc(O)c5c4[C@@]2(CCN3CC2CC2)[C@H]1O5)c1cc2ccccc2o1`, in experiment [9], the AD50 is 3.21 mg/kg. In addition, the Ki in experiment [1] is 0.44 nM; in [4] it was 35.9 nM; in experiment [7], 1.67 nM. Also, the “Ratio Ki” value in [2] was 3.8; in experiment [6] it was 81.6. Moreover, the 50% effective concentration (EC50) in experiment [5] was found to be 5.52 nM. Besides, the Emax in experiment [8] came out at 34%. The inhibition entry in experiment [10] was “Active”.

On to `Cl.O=C(N[C@H]1CC[C@@]2(O)[C@H]3Cc4ccc(O)c5c4[C@@]2(CCN3CC2CC2)[C@H]1O5)c1ccc2ccoc2c1`, for which the values for the inhibition constant (Ki) in experiment [1], in experiment [4] and in experiment [7] were 0.29 nM, 30.7 nM and 1.66 nM, respectively. The “Ratio Ki” value is 5.7 in experiment [2] and 105.8 in [6]. In experiment [5], the EC50 came to 2.23 nM. Further, the Emax in experiment [8] was 30.5%.

For `Cl.O=C(N[C@H]1CC[C@@]2(O)[C@H]3Cc4ccc(O)c5c4[C@@]2(CCN3CC2CC2)[C@H]1O5)c1ccc2ccsc2c1`, the Ki in experiment [1] is 0.28 nM; in experiment [4], 22.3 nM; in experiment [7], 3.72 nM. In addition, the “Ratio Ki” value in [2] was determined as 13.3; in [6] it was 79.6. Moreover, the EC50 in [5] was 3.01 nM. The Emax in [8] stood at 18.1%.
